Measured values from ChEMBL document CHEMBL1125740, “Heterocyclic quinones. 17. A new in vivo active antineoplastic drug: 6,7-bis(1-aziridinyl)-4-[[3-(N,N-dimethylamino)propyl]amino]-5,8- quinazolinedione” (J Med Chem, 1991).
Several values for one entry are separate records, joined by “and”; a condition that tells them apart may be missing. Equal values may be shown once.

Tests used:
P388 [1] = experiment: Compound was evaluated in vivo for antitumor activity after intraperitoneal administration against P388/L-PAM(14) for % increase in life span at an optimal dose of 0.5 mg/kg/injection at 1,4,7,11 day schedule.; format: functional; conditions: Mus musculus, P388, ip
P388 [2] = experiment: Compound was evaluated in vivo for antitumor activity after intraperitoneal administration against P388/L-PAM(14) for % increase in life span at an optimal dose of 0.25 mg/kg/injection at 1,4,7,11 day schedule.; format: functional; conditions: Mus musculus, P388, ip
P388 [3] = experiment: Compound was evaluated in vivo for antitumor activity after intraperitoneal administration against P388/L-PAM(14) for change in body weight at an optimal dose of 0.2 mg/kg/injection at 1,2,3,4 day schedule.; format: functional, Mus musculus
[4] = Compound was evaluated in vivo for antitumor activity against Glasgow osteogenic sarcoma after injecting the compound intravenously for total dose.; format: functional, Mus musculus
Summary of the method: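 Glasgow osteogenic sarcoma in C57Bl/6-derived hosts: 30-60 mg fragments implanted sc by trocar on day 0. Drug given iv on days 3, 6 and 9, 7 mice per group. Tumors measured by caliper. Median tumor burden recorded on day 10. Body weight change per mouse recorded at nadir. Toxicity-related deaths counted.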

L1210 [5] = experiment: Compound was evaluated in vivo for antitumor activity after intraperitoneal administration against L1210(935) for tumor free survivors at an optimal dose of 0.125 mg/kg/injection at 1,4,7,11 day schedule.; format: functional, Mus musculus
Summary of the method: (§1)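 L1210 leukemia, maintained in DBA/2 mice, was given ip as 10⁵ cells on day 0 to F1 hybrid or strain-of-origin mice over 18 g, in groups of 8. Dosing was ip from day 1, and mortality was checked daily. Median day of death counts dying mice only. %ILS = 100×(treated − control median day of death)/control median. Tumor-free survivors were counted on day 60. Weight change is g/mouse at nadir.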

L1210 [6] = experiment: Compound was evaluated in vivo for antitumor activity after intraperitoneal administration against L1210(935) for tumor free survivors at an optimal dose of 0.2 mg/kg/injection at 1-4 day schedule.; format: functional, Mus musculus; summary of the method: as §1
B16 [7] = experiment: Compound was evaluated in vivo for antitumor activity against B16 melanoma 2 after injecting the compound intravenously median tumor burden; format: functional, Mus musculus
P388 [8] = experiment: Compound was evaluated in vivo for antitumor activity after intraperitoneal administration against P388/L-PAM(14) for % increase in life span at an optimal dose of 0.5 mg/kg/injection at one day schedule.; format: functional; conditions: Mus musculus, P388, ip, 24 h
P388 [9] = experiment: Compound was evaluated in vivo for antitumor activity after intraperitoneal administration against P388/L-PAM(14) for % increase in life span at an optimal dose of 0.125 mg/kg/injection at 1,4,7,11 day schedule.; format: functional; conditions: Mus musculus, P388, ip
P388 [10] = experiment: Compound was evaluated in vivo for antitumor activity after intraperitoneal administration against P388 (1313) for total dose at an optimal dose of 0.4 mg/kg/injection; format: functional, Mus musculus
P388 [11] = experiment: Compound was evaluated in vivo for antitumor activity after intraperitoneal administration against P388/L-PAM(14) for mortality range at an optimal dose of 1 mg/kg/injection; format: functional, Mus musculus
P388 [12] = experiment: Compound was evaluated in vivo for antitumor activity after intraperitoneal administration against P388 (1313) for change in body weight at an optimal dose of 1 mg/kg/injection; format: functional, Mus musculus
P388 [13] = experiment: Compound was evaluated in vivo for antitumor activity after intraperitoneal administration against P388 (1313) for % increase in life span at an optimal dose of 1 mg/kg/injection; format: functional; conditions: Mus musculus, P388, ip
[14] = Compound was evaluated in vivo for antitumor activity against Lewis Lung cercinoma after injecting the compound intravenously for percent T/C (value in parentheses indicates the day of evaluation); format: functional, Mus musculus
[15] = Compound was evaluated in vivo for antitumor activity against mammary adenocarcinoma 16/C after injecting the compound intravenously for percent T/C; format: functional, Mus musculus
Summary of the method: (§2)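 30-60 mg tumor fragments implanted sc by trocar on day 0 into C57Bl/6-derived hosts (B16) or C3H/He-derived hosts (16/C). Drug given iv on days 6, 9 and 13 (B16) or 6, 9 and 12 (16/C), 10 mice per group. Tumors measured by caliper. T/C % taken from median tumor burden of treated vs control groups on day 15 (B16) or day 14 (16/C). Body weight change per mouse recorded at nadir.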

P388 [16] = experiment: Compound was evaluated in vivo for antitumor activity after intraperitoneal administration against P388/L-PAM(14) for change in body weight at an optimal dose of 0.125 mg/kg/injection at 1,4,7,11 day schedule.; format: functional, Mus musculus
L1210 [17] = experiment: Compound was evaluated in vivo for antitumor activity after intraperitoneal administration against L1210(935)for % increase in life span at an optimal dose of 0.125 mg/kg/injection at 1,4,7,11day schedule.; format: functional; conditions: Mus musculus, L1210, ip; summary of the method: as §1
L1210 [18] = experiment: Compound was evaluated in vivo for antitumor activity after intraperitoneal administration against L1210(935)for change in body weight at an optimal dose of 0.25 mg/kg/injection at 1,4,7,11day schedule.; format: functional, Mus musculus; summary of the method: as §1
P388 [19] = experiment: Compound was evaluated in vivo for antitumor activity after intraperitoneal administration against P388/L-PAM(14) for total dose at an optimal dose of 0.2 mg/kg/injection at 1,2,3,4 day schedule.; format: functional, Mus musculus
[20] = Compound was evaluated in vivo for antitumor activity against Lewis Lung cercinoma after injecting the compound intravenously for change in body weight.; format: functional, Mus musculus
Summary of the method: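 Lewis lung carcinoma: 10^6 cells implanted im into C57Bl/6-derived hosts. Drug given iv on days 5, 9 and 13, 10 mice per group. Median tumor burden and weight nadir recorded. Survivors were killed on day 19, and their lungs were fixed in Fekete solution so that macroscopic metastases could be counted.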

[21] = Compound was evaluated in vivo for antitumor activity against colon adenocarcinoma 38 after injecting the compound intravenously for percent T/C (value in parentheses indicates the day of evaluation); format: functional, Mus musculus
P388 [22] = experiment: Compound was evaluated in vivo for antitumor activity after intraperitoneal administration against P388 (1313) for change in body weight at an optimal dose of 0.5 mg/kg/injection; format: functional, Mus musculus
P388 [23] = experiment: Compound was evaluated in vivo for antitumor activity after intraperitoneal administration against P388 (1313) for total dose at an optimal dose of 0.5 mg/kg/injection; format: functional, Mus musculus
L1210 [24] = experiment: Compound was evaluated in vivo for antitumor activity after intraperitoneal administration against L1210(935)for % increase in life span at an optimal dose of 0.5 mg/kg/injection at 1 day schedule.; format: functional; conditions: Mus musculus, L1210, ip, 24 h; summary of the method: as §1
B16 [25] = experiment: Compound was evaluated in vivo for antitumor activity against B16 melanoma after injecting the compound intravenously for percent T/C (value in parentheses indicates the day of evaluation); format: functional, Mus musculus; summary of the method: as §2
P388 [26] = experiment: Compound was evaluated in vivo for antitumor activity after intraperitoneal administration against P388 (1313) for % increase in life span at an optimal dose of 0.25 mg/kg/injection; format: functional; conditions: Mus musculus, P388, ip
M5076 [27] = experiment: Compound was evaluated in vivo for antitumor activity against M5076 after injecting the compound intravenously for total dose.; format: functional, Mus musculus
M5076 [28] = experiment: Compound was evaluated in vivo for antitumor activity against M5076 after injecting the compound intravenously for median tumor burden; format: functional, Mus musculus
L1210 [29] = experiment: Compound was evaluated in vivo for antitumor activity after intraperitoneal administration against L1210(935) for median day of death at an optimal dose of 1 mg/kg/injection at 1 day schedule.; format: functional, Mus musculus; summary of the method: as §1
P388 [30] = experiment: Compound was evaluated in vivo for antitumor activity after intraperitoneal administration against P388/L-PAM(12) for change in body weight at an optimal dose of 0.75 mg/kg/injection; format: functional, Mus musculus

CN(C)CCCNc1ncnc2c1C(=O)C(N1CC1)=C(N1CC1)C2=O
ILS at 0.5 mg/kg (P388 [1]): 61% | ILS at 0.25 mg/kg (P388 [2]): 18% | Change of weight (P388 [3]): 1.7 g mouse-1 | Total dose [4]: 1.08 mg/kg | Survivors (L1210 [5]): 0 | Survivors (L1210 [6]): 1 | Tumor burden (B16 [7]): 27 mg | ILS at 0.5 mg/kg (P388 [8]): 28% | ILS at 0.125 mg/kg (P388 [9]): 10% | Optimal dose (P388 [10]): 1.6 mg/kg | Mortality (P388 [11]): 26 days | Change in body weight (P388 [12]): -0.5 | ILS at 1 mg/kg (P388 [13]): 70% | T/C [14]: 81% | T/C [15]: 48% and 68% | Change in body weight (P388 [16]): 0.8 g mouse-1 | ILS at 0.125 mg/kg (L1210 [17]): 18% | Change in body weight (L1210 [18]): 1.6 g mouse-1 | Total dose (P388 [19]): 0.8 mg/kg | Change in body weight [20]: 0.6 g mouse-1 and 1.1 g mouse-1 | T/C [21]: 102% | Change in body weight (P388 [22]): 0 g mouse-1 | Optimal dose (P388 [23]): 2 mg/kg | ILS at 0.5 mg/kg (L1210 [24]): 27% | T/C (B16 [25]): 41% and 78% | ILS at 0.25 mg/kg (P388 [26]): 58% | Total dose (M5076 [27]): 4 mg/kg | Tumor burden (M5076 [28]): 29 | Median day of death (L1210 [29]): 14 | Change in body weight (P388 [30]): -1 g mouse-1
